Hits are enriched below; roughly 2.6% of the tested compounds scored in any of these assays.
SENP8 block-1 – SENP8 protease inhibitors, primary screen, biochemical, luminescence | purified SENP8, Z-RLRGG-aminoluciferin cleavage | inhibition, % at 10 µM | 1.2% of 330,000 active | AID 2540, 2010; in the data active = inhibition above about 50%
SENP6 block – SENP6 protease inhibitors, primary screen, biochemical, luminescence, uHTS; Sentrin-specific protease 6 (Homo sapiens), Q9GZR1; Recombinant SENP6 catalytic domain, aminoluciferin luminescence; inhibition, % at 10 µM; 1.8% of 330,000 active;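 active = inhibition above about 50% at the single tested dose, limit read from the data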;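 also: plate controls were DMSO wells with enzyme for no effect and DMSO wells lacking enzyme for full effect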
SENP1 inh – human SENP1 catalytic domain inhibitors, primary screen, biochemical, FRET, uHTS; Sentrin-specific protease 1 (Homo sapiens), Q9P0U3; 0.21% of 360,000 active; recombinant SENP1 catalytic domain, CyPet-SUMO1-YPet FRET cleavage; inhibition, % at 10 µM;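 active = inhibition at least 30% at 10 µM, raw YFP signal under a set limit, fluorescence ratio 0.5 to 1.5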;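 also: 0% = enzyme with DMSO and 100% = no enzyme wells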
Target sequence (Q9P0U3 419-644 limits assumed): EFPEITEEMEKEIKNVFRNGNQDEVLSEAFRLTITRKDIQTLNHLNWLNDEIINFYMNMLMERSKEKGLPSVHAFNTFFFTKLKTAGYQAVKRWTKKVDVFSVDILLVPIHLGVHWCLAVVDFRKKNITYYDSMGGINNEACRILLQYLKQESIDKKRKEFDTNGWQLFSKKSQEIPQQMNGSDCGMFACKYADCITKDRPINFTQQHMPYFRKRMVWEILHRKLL
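Material – human SENP1 catalytic domain · Input – SENP1 enzyme, 20 pM final · Compound dosing – single concentration of 10 µM compound, 0.5% DMSO final · Timing – enzyme reaction for 50 min at room temperature, dark · Measured by – FRET fluorescence in CFP and YFP emission channels · Control set – no-enzyme wells low, DMSO-plus-enzyme wells high control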
SENP8 block-2 – human SENP8 protease inhibitors, primary screen, biochemical, fluorescence, Nedd8 protein substrate, uHTS; recombinant SENP8; 0.64% of 360,000 active; AID 602440, 2012; inhibition, % at 20 µM; in the data active = inhibition mostly above about 40%, no sharp cut-off; inactive = mostly below about 27%
Platelet DG rel – inhibitors of platelet dense granule secretion, primary screen, cell-based, MLPCN, human platelets; human platelet-rich plasma, SFLLRN dense granule ATP release, luminescence; inhibition, %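 (compounds screened at 7.5 µM in platelet-rich plasma)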; 0.22% of 300,000 active;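 active = mean replicate score, as percent of positive control, at or above 50; inconclusive = mean below 50 but at least one replicate at or above 50; inactive = mean and every replicate below 50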
SENP7 block – SENP7 protease inhibitors, primary screen, biochemical, luminescence, uHTS. Sentrin-specific protease 7 (Homo sapiens), Q9BQF6. recombinant SENP7, Z-RLRGG-aminoluciferin luminescence, 40 min. inhibition, % at 5 µM. 1.5% of 330,000 active;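 active = inhibition above about 50% at the single test dose, limit read from the data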;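 also: plate controls were DMSO with enzyme for no effect and no enzyme buffer wells for full effect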
Target sequence (Q9BQF6 706-1050 limits assumed): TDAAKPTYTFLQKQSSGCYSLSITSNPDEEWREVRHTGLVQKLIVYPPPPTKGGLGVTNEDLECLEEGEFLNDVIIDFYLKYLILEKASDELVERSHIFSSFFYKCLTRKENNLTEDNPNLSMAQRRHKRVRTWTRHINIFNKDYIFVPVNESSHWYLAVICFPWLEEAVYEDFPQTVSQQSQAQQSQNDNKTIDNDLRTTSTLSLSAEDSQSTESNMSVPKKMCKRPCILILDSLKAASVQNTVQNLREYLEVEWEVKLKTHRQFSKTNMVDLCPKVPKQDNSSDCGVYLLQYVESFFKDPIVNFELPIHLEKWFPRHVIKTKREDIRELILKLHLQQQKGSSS
SENP8 conf – SENP8 protease inhibitors, retest, confirmation, biochemical, luminescence, single concentration | inhibition, % at 12.5 µM | shares compounds with SENP7 block | 40% of 6,200 active | Recombinant SENP8, Z-RLRGG-aminoluciferin luminescence, 60 min;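 active = mean inhibition across replicates above about 50%, limit read from the data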
SENP6 confirm – SENP6 protease inhibitors, confirmation, biochemical, luminescence, single concentration; shares compounds with SENP7 block; recombinant SENP6, Z-RLRGG-aminoluciferin luminescence; inhibition, % at 12.5 µM; 58% of 6,200 active; AID 488915, 2010
SENP7 conf – SENP7 protease inhibitors, retest, confirmation, biochemical, luminescence, single concentration; AID 488917, 2010; inhibition, % at 12.5 µM; shares compounds with SENP7 block; recombinant SENP7, Z-RLRGG-aminoluciferin luminescence, 40 min; 69% of 6,200 active
Casp3 SENP sel – caspase-3 protease inhibitors, confirmation, selectivity assay for SENP inhibitor project, biochemical, single concentration; inhibition, % at 12.5 µM; shares compounds with SENP7 block; AID 488918, 2010; 60% of 6,200 active; purified caspase-3, Z-DEVD-aminoluciferin luminescence, 60 min;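 active = mean inhibition above about 50%, limit read from the data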;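 also: plate controls were enzyme with DMSO for no effect and wells without caspase-3 for full effect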
SENP luc ctr – luminescence interference (SENP counter-screen); inhibition, % at 12.5 µM; 39% of 6,200 active; Pre-incubated SENP8/Z-RLRGG-aminoluciferin, luciferase luminescence interference; shares compounds with SENP7 block;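 active = mean inhibition above about 50% when retested at one dose, limit read from the data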;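 also: plate controls were DMSO wells with completed reaction for no effect and substrate without enzyme for full effect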
* marks the source's active call; other numbers are inactive results; i = inactive; ? = inconclusive; nt = no result shown.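 The calls were made as follows, unless noted: active = mean inhibition above about 50% in the one-dose retest (limit read from the data); inactive = the rest.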

SMILES	SENP8 block-1	SENP6 block	SENP1 inh	SENP8 block-2	Platelet DG rel	SENP7 block	SENP8 conf	SENP6 confirm	SENP7 conf	Casp3 SENP sel	SENP luc ctr
O=C(N/N=C/c1ccc(Br)s1)c1ccco1	-7	-6	0	-11	19	5	nt	nt	nt	nt	nt
Cc1nn(C)c(C(=O)N2CCOCC2)c1Cl	3	11	2	21	0	-4	nt	nt	nt	nt	nt
COc1ccc(OCc2cn(CC(=O)c3ccc(O)cc3)nn2)cc1	nt	nt	-2	22	nt	nt	nt	nt	nt	nt	nt
C(=C\c1nc(-c2cccnc2)no1)/c1ccccc1	13	-21	-1	-3	-7	33	nt	nt	nt	nt	nt
O=C(Oc1ccccc1)N1CCOCC1	-4	13	2	3	12	-2	nt	nt	nt	nt	nt
COc1ccc(-c2nc(CC(=O)Nc3cccc(S(=O)(=O)NC4=NCCC4)c3)cs2)cc1	-13	-10	-2	-63	nt	-4	nt	nt	nt	nt	nt
CC(=C/c1ccccc1)/C=N/NC(=O)c1ccccn1	61*	69*	1	-36	30	81*	72*	71*	92*	85*	73*
Cc1cc(OC(C)C(=O)NCc2cccnc2)c2c(C)cc(=O)oc2c1 (centres undefined)	-1	1	-1	-347	3	4	nt	nt	nt	nt	nt
COc1ccc(C(=O)Nc2cc(OC)cc(OC)c2)cc1	81*	87*	3	15	6	89*	86*	83*	96*	88*	83*
CS(=O)(=O)N1N=C(c2ccc(Br)cc2)CC1c1cccs1 (centres undefined)	40	61*	0	25	10	34	8	9	83*	56*	6
Cc1cc(/C=N/Nc2nc(N)ncc2[N+](=O)[O-])c(C)n1-c1cccc(C(F)(F)F)c1	-16	1	nt	nt	9	-15	nt	nt	nt	nt	nt
COc1ccc(Cl)cc1NC(=O)NCc1ccc2c(c1)OCO2	-11	0	0	-6	3	14	nt	nt	nt	nt	nt
COc1ccccc1C(=O)Nc1ccc2c(c1)CCCN2C(=O)c1ccccc1	84*	90*	0	17	54*	84*	85*	82*	95*	85*	76*
O=C(c1cc(-c2cccs2)on1)N1CCc2ccccc2C1	-8	3	-2	14	5	52*	-3	-3	9	0	-4
O=C(O)c1ccc(OCc2ccc(C(=O)O)o2)cc1	84*	88*	0	24	1	92*	87*	88*	99*	55*	71*
Cc1ccc(S(=O)(=O)Nc2ccccc2C=NNC(=O)c2ccncc2)cc1	nt	nt	47	13	nt	nt	nt	nt	nt	nt	nt
O=C(CNc1cccc2ccccc12)N/N=C/c1ccccn1	71*	83*	-35	-39	-2	29	14	15	6	-2	0
C[C@H](CO)N1C[C@H](C)[C@@H](CN(C)C(=O)Nc2cc(F)ccc2F)Oc2ncc(-c3cccc(F)c3)cc2C1=O	nt	nt	0	-22	nt	nt	nt	nt	nt	nt	nt
Cc1cccc2sc(NC(=O)c3ccc(NS(=O)(=O)c4cccs4)cc3)nc12	70*	86*	-1	-326	5	45	2	81*	6	31	26
Cc1cc(C)c(S(=O)(=O)N(C)CC(=O)NCCCn2ccnc2)c(C)c1	0	-13	0	6	-3	0	nt	nt	nt	nt	nt
Cc1ccc(C(=O)N2c3ccccc3CC2C)o1 (centres undefined)	90*	85*	0	30	7	94*	94*	96*	101*	97*	83*
Cc1cccc(NC(=O)N2CCCC2C(=O)Nc2ccccc2)c1 (centres undefined)	8	10	1	3	-1	4	nt	nt	nt	nt	nt
N#C/C(=C(/O)c1ccc([N+](=O)[O-])s1)c1nc2ccccc2[nH]1	3	20	9	32	8	52*	5	8	6	16	5
CC(C)c1ccc(N=Cc2c(O)c3ccccc3oc2=O)cc1	63*	85*	-21	-146	4	91*	58*	60*	77*	42	31
CC1CCN(C(=O)c2cc3c(ccc4ccccc43)o2)CC1	89*	93*	-1	8	26	90*	89*	90*	98*	78*	76*
SMILES	SENP8 block-1	SENP6 block	SENP1 inh	SENP8 block-2	Platelet DG rel	SENP7 block	SENP8 conf	SENP6 confirm	SENP7 conf	Casp3 SENP sel	SENP luc ctr
COc1ccc2nc(NC(=O)Nc3ccccc3)sc2c1	49	68*	1	0	0	85*	44	46	91*	52*	11
COc1ccc(C(O)c2ncc(-c3ccccc3)[nH]2)c(OC)c1 (centres undefined)	nt	nt	-2	11	nt	nt	nt	nt	nt	nt	nt
COc1ccc(C(C)=O)cc1Cn1c(C)c(C(=O)NCCC#N)sc1=O	nt	nt	0	5	nt	nt	nt	nt	nt	nt	nt
Cc1ccccc1-c1noc(-c2cccs2)n1	78*	86*	1	27	-1	85*	38	84*	94*	61*	33
O=c1cc(Cl)[nH]c(=O)n1CCNc1ncc(C(F)(F)F)cc1Cl	33	58*	-107	-40	11	10	52*	49	77*	73*	10
CC(Nc1cc(N2CCNCC2)ccc1[N+](=O)[O-])c1ccccc1 (centres undefined)	-6	-3	4	35	-5	-4	nt	nt	nt	nt	nt
Cc1nc2ccc(NC(=O)c3ccccc3)cc2s1	4	-11	-1	2	-3	1	nt	nt	nt	nt	nt
COc1ccc(Cl)cc1Nc1nc(N)c2ccccc2n1	-9	35	-1	-140	5	-4	nt	nt	nt	nt	nt
CCOC(=O)NC(=O)/C(N=Nc1cccc(C(F)(F)F)c1)=C(\C)O	-8	-11	0	14	-3	-2	nt	nt	nt	nt	nt
COc1cc(/C=N/Nc2ccc(C(=O)O)cc2)ccc1O	96*	99*	-1	-224	9	98*	98*	98*	103*	94*	97*

Source: PubChem BioAssay (several laboratories)
